The sample as a whole holds a higher share of hits than the screen did.
Myeloid diff 2 = myeloid differentiation induction; ER-HoxA9 myeloid progenitors, lysozyme-GFP differentiation, flow cytometry; calls only at 10 µM; 360,000 compounds, 1% hits;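 active = normalized GFP-positive differentiation at or above the plate's own cutoff, the solvent-only control mean plus 3 SD; inconclusive = no clear call, values can overlap the other calls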;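 also: cells exposed to compound for four days before flow analysis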
Xi reactivation = reactivates the inactive X chromosome in mouse fibroblasts; XiGFP mouse fibroblasts, % GFP-positive cells imaging, 3 d; cells co-treated with 5-aza-dC sensitizer; scaled so ellipticine positive control = 100%; activation, % at 7.58 µM; 360,000 compounds, 0.055% hits; AID 743238;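 active = mean normalized replicate activation at least 10% and every replicate at or above 10%; inconclusive = only one of the two criteria met; inactive = mean below 10% and not all replicates reach 10%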;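 also: 0% = median of on-plate neutral control wells and 100% = ellipticine 6 µM median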
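assay system = SV40-immortalized XiGFP fibroblast cells, line 68-5-11 | buffer or medium = DMEM plus 5-aza-dC sensitizer | doses = single-point pinned compound dosing | times = 3-day compound exposure, then 15 min fixation at room temperature | benchmarks = positive control ellipticine, 6 µM final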
ABCB6 inh MLPCN = human ABCB6 transporter inhibition. K562-ABCB6 porphyrin accumulation, flow cytometry, 1 h; stronger effect = lower value. fluorescence ratio to DMSO, % at 10 µM. 360,000 compounds, 0.19% hits. AID 602162;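 active = fluorescence ratio to DMSO below 75%, the collection mean minus 3 SD; inconclusive = too few cells collected in the well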;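 also: signal is porphyrin accumulated inside mitochondria; 100% equals median channel fluorescence of DMSO control wells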
Target sequence (Q9NP58 whole entry, looked up): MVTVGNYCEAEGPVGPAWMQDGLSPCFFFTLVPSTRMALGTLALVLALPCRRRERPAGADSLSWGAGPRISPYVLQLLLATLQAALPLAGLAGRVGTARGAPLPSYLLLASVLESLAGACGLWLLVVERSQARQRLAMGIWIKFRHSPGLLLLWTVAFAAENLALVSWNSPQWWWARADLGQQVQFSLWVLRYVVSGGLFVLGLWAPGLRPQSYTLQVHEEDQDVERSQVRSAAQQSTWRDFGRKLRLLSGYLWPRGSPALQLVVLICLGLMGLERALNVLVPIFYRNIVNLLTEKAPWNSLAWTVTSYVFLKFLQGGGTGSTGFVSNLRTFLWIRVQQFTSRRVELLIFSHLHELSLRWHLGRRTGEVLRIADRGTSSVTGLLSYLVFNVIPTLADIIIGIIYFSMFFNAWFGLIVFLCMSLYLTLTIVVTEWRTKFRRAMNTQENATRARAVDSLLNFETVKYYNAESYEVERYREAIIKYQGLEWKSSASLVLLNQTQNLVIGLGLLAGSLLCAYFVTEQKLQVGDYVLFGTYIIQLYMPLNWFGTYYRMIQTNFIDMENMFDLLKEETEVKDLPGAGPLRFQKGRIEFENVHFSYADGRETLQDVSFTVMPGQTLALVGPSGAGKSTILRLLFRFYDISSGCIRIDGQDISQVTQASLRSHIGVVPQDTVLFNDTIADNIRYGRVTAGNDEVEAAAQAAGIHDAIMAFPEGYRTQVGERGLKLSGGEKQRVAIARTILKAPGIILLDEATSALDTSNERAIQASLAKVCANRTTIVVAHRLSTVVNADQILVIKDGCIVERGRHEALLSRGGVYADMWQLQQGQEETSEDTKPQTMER
ABCB6 blocker 1 = human ABCB6 transporter inhibition | ratio response (% of DMSO), % at 10 µM | 700 tested, under 10 active | K562-ABCB6 porphyrin accumulation, flow cytometry, 1 h; stronger effect = lower value | shares compounds with ABCB6 inh MLPCN;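 active = repeat-averaged ratio response below 75% of DMSO, the collection mean minus 3 SD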;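 also: median porphyrin fluorescence at 575 nm with 488 nm excitation from mitochondria; lower ratio means less porphyrin signal so ABCB6 inhibition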
* hit, by the source's call; i = inactive; ? = inconclusive; . = no result shown; + = active, no number.

SMILES | Myeloid diff 2 | Xi reactivation | ABCB6 inh MLPCN | ABCB6 blocker 1
COc1ccc2ncc(S(=O)(=O)c3ccccc3)c(N3CCN(c4ccccc4)CC3)c2c1 | i | 0 | 91 | .
O=C(OCC(=O)N1CCN(c2ccccc2)CC1)c1ccc2ccccc2n1 | i | . | 74* | 99
Cc1ccc(-n2nc3c(c2NC(=O)C2CCCC2)CS(=O)(=O)C3)cc1 | i | 0 | 10* | 95
CC(=O)c1ccc(S(=O)(=O)NCc2cccnc2)cc1 | i | 0 | 73* | 98
O=C(NCCc1csc(-c2cccnc2)n1)c1ccc(Cl)cc1 | i | 0 | 74* | 101
C[C@@H]1CN([C@@H](C)CO)C(=O)c2cc(NC(=O)CCN3CCOCC3)ccc2O[C@@H]1CN(C)Cc1ccccc1 | . | 0 | . | .
Nc1ccc2c3c(cccc13)-c1ccccc1-2 | + | 117* | 784 | .
O=C(c1ccc2c(=O)n3c(nc2c1)CCCCC3)N1CCN(c2ccc(F)cc2)CC1 | i | 0 | 100 | .
O=C(NC1CCCc2ccccc21)c1ccc(Br)cc1 (stereo not given) | i | 0 | 99 | .
CC(=O)c1sc2nsc(SCCN3CCCCC3)c2c1N | i | 0 | 96 | .
Clc1cccc(CNc2ccn3nc(-c4ccccc4)cc3n2)c1 | i | 0 | 98 | .
C[C@@H]1CN([C@@H](C)CO)C(=O)c2cc(C#CC(C)(C)O)cnc2O[C@@H]1CN(C)C(=O)CN(C)C | . | 0 | . | .
COc1ccc(CNS(=O)(=O)NCc2ccccc2F)cc1 | i | 0 | 70* | 96
O=CNc1cc(-c2ccccc2Oc2ccccc2)cn2c(-c3ccc(F)cc3)cnc12 | i | 0 | 100 | .
Cn1c(SCC(=O)N2CCOCC2)nnc1-c1ccc(Cl)cc1Cl | i | . | 73* | 103
OCCOCCn1c(CCNc2nc(-c3ccc(F)cc3)cs2)nc2cc(C(F)(F)F)ccc21 | i | 0 | 73* | 100
COc1ccc(N2CCN(Cc3nc4c(c(=O)[nH]c(=O)n4C)n3CCCc3ccccc3)CC2)cc1 | i | . | 98 | .
C[C@@H]1CCCCO[C@@H](CN(C)Cc2ccc(C(=O)Nc3ccccc3N)cc2)[C@@H](C)CN([C@H](C)CO)C(=O)c2cc(NC(=O)Nc3ccc4c(c3)OCO4)ccc2O1 | . | 0 | . | .
COc1ccccc1CN1[C@@H]2Cn3c(ccc(C4=CCCCC4)c3=O)[C@H]1[C@@H](C(=O)N(C)C)[C@@H]2CO | . | 0 | . | .
COCCCNC(=O)CC1C[C@H](C(=O)N2CCCCC2)[C@@]2(C)c3[nH]c4ccc(OC)cc4c3CCN2C1=O (stereo not given in full) | i | 0 | 98 | .
C#CCOCCOCCOCCNc1nc(N2CCN(C(=O)[C@H](C(C)C)n3cc(CCO)nn3)CC2)nc(N2CCN(C(=O)[C@H]([C@@H](C)CC)n3cc(CCCCN)nn3)CC2)n1 | i | 0 | 93 | .
O=C1NC(c2ccccc2)=C(c2ccc3ccccc3n2)C(c2ccccc2)N1 (stereo not given) | i | 0 | 96 | .
O=C1CN(Cc2ccc(F)cc2)C[C@@H]2[C@@H](c3ccc(-c4ccccc4F)cc3)[C@H](CO)N12 | . | 0 | . | .
CCN(CC)c1ccc(C(=O)OCC(=O)N(C)Cc2ccccc2)cc1 | i | 0 | 65* | 100
C#CCOCCOCCOCCNc1nc(N2CCN(C(=O)CCCCCCCCCCNC(=O)[C@H](CCCCN)n3cc(CCO)nn3)CC2)nc(N2CCN(C(=O)CCCCCCCCCCNC(=O)[C@H](CCCN=C(N)N)n3cc(C[C@@H](C)CC)nn3)CC2)n1 | i | . | 96 | .
SMILES | Myeloid diff 2 | Xi reactivation | ABCB6 inh MLPCN | ABCB6 blocker 1
CCOc1ccc(NC(=O)NNC(=O)COc2ccc3ccccc3c2)cc1 | i | 0 | 103 | .
COc1ccc(CNC(=O)C[C@@H]2C=C[C@H](NC(=O)c3ccc4c(c3)OCO4)[C@@H](CO)O2)cc1 | . | 0 | . | .
CC(C)(C)OC(=O)N1CCCN(C(=O)c2ccc(Cl)cc2)CC1 | i | 0 | 98 | .
Cc1nn(-c2ccccc2)c(N)c1Sc1ccccc1[N+](=O)[O-] | i | 0 | 46* | 102
O=C(C[C@@H]1C[C@H]2c3cc(NC(=O)Nc4ccc(C(F)(F)F)cc4)ccc3O[C@H]2[C@H](CO)O1)NCc1ccc(Cl)cc1 | . | 0 | . | .
Cc1ccccc1-c1cnc2c(c1)C(=O)N([C@@H](C)CO)C[C@@H](C)[C@H](CN(C)C(=O)c1cccnc1)O2 | . | 0 | . | .
CC(C)(C)OC(=O)N1CCC(C(=O)N[C@@H](Cc2ccccc2)C(=O)O)(c2ccccc2)CC1 | i | 0 | 97 | .
COc1ccc(OC)c(NC(=O)CN(c2ccc(C)cc2)S(=O)(=O)c2c(C)noc2C)c1 | i | . | 86 | .
CCOC(=O)C1CCCN(C(=O)c2cn(C)c3ccc(S(=O)(=O)N4CCCC4)cc3c2=O)C1 (stereo not given) | i | . | 57* | 102
COC(=O)Cn1c2ccc(F)cc2c2nc(C)sc21 | i | . | 95 | .
CCN(CC)c1ccc(/C=C(\C#N)C(N)=S)cc1 | + | 0 | 113 | .
CCOC(=O)c1cnn(-c2ccccn2)c1N | i | . | 90 | .
CCOc1ccc(-c2cncc3nccn23)cc1 | i | 0 | 65* | 98
CCOc1ccc(S(=O)(=O)Nc2ccc(Cl)cn2)c(C)c1C | i | . | 96 | .
C[C@@H]1CN([C@H](C)CO)C(=O)c2cc(-c3ccc(C(=O)N(C)C)cc3)cnc2O[C@@H]1CN(C)C | . | 0 | . | .
C=CCN1C(=O)S/C(=C/c2ccc(Sc3nc4ccccc4[nH]3)o2)C1=O | i | 0 | 105 | .
CCc1c(-c2ccc(Cl)cc2)ncn1Cc1cccc(-c2ccccc2)c1 | i | 0 | . | .
N#CCSc1n[nH]c2nc3c(c(=O)n12)C1(CCCCC1)Cc1ccccc1-3 | i | 0 | 99 | .
COCCNC(=O)C[C@@H]1C[C@H]2c3cc(NS(=O)(=O)c4ccc(F)cc4)ccc3O[C@H]2[C@@H](CO)O1 | . | 0 | . | .
CCN(Cc1ccccc1)Cc1c(C)[nH]c2c(C)c(C)ccc2c1=O | i | . | 55* | 99
Cn1c(-c2ccccc2)cccc1=O | i | . | 100 | .
CCOC(=O)c1ccc(S(=O)(=O)N2CCC(N3CCCCC3)CC2)cc1 | i | 0 | 97 | .
O=C(N[C@H]1CC[C@H](CCNC(=O)c2ccccc2F)O[C@H]1CO)c1ccc2c(c1)OCO2 | . | -1 | . | .
O=C(CN1C(=O)NC2(CCCCCCC2)C1=O)N1CCc2ccccc2C1 | i | . | 98 | .
O=C(O)C(Cc1ccccc1)NS(=O)(=O)c1ccc(Cl)cc1 (stereo not given) | i | 0 | 98 | .
CN1/C(=C\C=Nc2ccc3ccccc3c2)C(C)(C)c2ccccc21 | i | . | 106 | .

Bioassay records (PubChem BioAssay)
